ChEMBL document CHEMBL4513216, “Probing the Open Global Health Chemical Diversity Library for Multistage-Active Starting Points for Next-Generation Antimalarials” (ACS Infect Dis, 2020)

assay: Toxicity liver stage against HepG2, at 10uM; type: cell-based; parameters: test concentration 10 uM, cell line HepG2-A16-CD81EGFP; settings: human, HepG2-A16-CD81EGFP cells; read-out: INHIBITION
Summary of the method: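 Uninfected HepG2-A16-CD81EGFP cells, 3 × 10^3 per well, 1536-well, plated on prespotted compound at 10 μM final, parasite-free screening media added to match infected plates; puromycin 10 μM positive, DMSO 0.5% negative; run in parallel with 48 h PbLuc assay at 37 °C, 5% CO2; viability by CellTiter-Glo luminescence, normalized to controls.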

SMILES	cytotoxicity at 10 µM [%]
CCOc1ccc(Cl)c(C(=O)N2CCN(c3cnccn3)CC2)n1	-4.89
CCN(Cc1nc2c(cnn2C)c(=O)[nH]1)c1ccccc1C	2.78
CC(C)=CCC1(C(=O)O)CCCN(CCC(=O)NC2CC2)C1 (centres undefined)	-7.69
O=C(O)c1cccnc1CN1CCCC1CCc1ccccc1 (centres undefined)	10.9
Cc1ccc(C)c(C(=O)Nc2ccc(OC3CCN(C)CC3)cc2)c1	8.97
O=C(NC[C@H]1C[C@@H]2CN(C(=O)c3ccno3)C[C@@H]2O1)C1CCC1	-5.21
CSc1ccc(NC(=O)Cc2cccc(O)c2)nc1	-4.3
CC(C(=O)NCc1ccc(N2CCN(C)CC2)nc1)n1cccn1 (centres undefined)	-9.51
CN(Cc1n[nH]c(=O)n1Cc1cccs1)S(C)(=O)=O	-4.2
CC(C)C(C)(C#N)NC(=O)Cn1cc(C(N)=O)c(-c2ccccc2)n1 (centres undefined)	-8.82
Cc1c(Cl)c(C(=O)N2C[C@@H](C(=O)O)[C@H](c3cccnc3)C2)nn1C	6.21
CCOCCC1(C(=O)N2CCCC(c3ncc[nH]3)C2)CCCC1 (centres undefined)	-1.7
c1cnc(N2CCO[C@H]3CN(Cc4c[nH]cn4)C[C@H]32)cn1	9.49
CN(C)CCN1CCN(Cc2cccs2)Cc2cccnc21	-3.24
Cc1nc(CN(C)C2CCN(Cc3cccc4cccnc34)C2)no1 (centres undefined)	-11.5
CC(C)c1noc(CN2CCN(C(=O)c3ccc(F)cc3)CC2)n1	-9.73
CCN1CC[C@@]2(C(=O)N(C)C)CCN(C(=O)NC(C)C)CC[C@@H]12	-15.2
CN1CCN([C@H]2COC[C@@H]3CN(Cc4cccnc4)C[C@@H]32)CC1	-77.9
COC(=O)c1sc(C(NC(=O)c2ccccc2)C2CC2)nc1C (centres undefined)	0.0726
CCc1csc(CNC2CCN(c3ccc(C)cc3)CC2)n1	-10.8
CCn1cnnc1C1CCN(C(=O)c2ccc(OC(C)C)nc2)CC1	1.14
Cc1nc(C(C)(C)C)sc1C(=O)NCCNc1ncccn1	-4.83
CN(C)Cc1ccnc(C2CN(CCc3ccccc3)CCO2)n1 (centres undefined)	-16.5
Cn1c(C(N)=O)ccc1-c1ccccc1	3.18
O=C(C1CCOC1)N1C[C@@H]2CCN(C(=O)c3cscn3)[C@@H]2C1 (some centres undefined)	-2.85
Cc1ncsc1CN1CC[C@H]2C(=O)N(c3ccccc3)CCO[C@H]2C1	1.26
Cc1ccc(CNC(=O)Nc2nnc(C)s2)cn1	-0.243

SMILES	cytotoxicity at 10 µM [%]
Cc1[nH]c2c(F)cccc2c1CC(=O)N1CCC(NS(C)(=O)=O)CC1	7.58
Cc1nccn1C1CCCN(C(=O)c2ccc3cc[nH]c3c2)C1 (centres undefined)	-9.69
Cc1cccnc1NC(=O)c1ccc(-n2ncc(C#N)c2N)cc1	-9.35
Nc1c(N2CCCCC2)ncnc1N1CCOCC1	3.66
c1ccc(CCCC2CN(Cc3ncc[nH]3)CCO2)cc1 (centres undefined)	-3.83
COC(=O)N1CCC(Nc2ccc(Cl)c(C#N)n2)CC1	1.96
CC(=O)N1CCC(c2cnc(-c3c(C)n[nH]c3C)cn2)CC1	-17.1
CC(=O)N1CCN([C@@H]2CC[C@@H](NC(=O)c3ccc(C)nc3)[C@H]2O)CC1	-3.08
Cn1cccc1C(=O)N[C@@H]1CN(Cc2cccs2)[C@@H]2COC[C@@H]21	8.88
CO[C@H]1CN(C(=O)c2cccnc2)[C@@H]2CCCO[C@H]12	5
Cc1occc1C(=O)Nc1cccc(C(=O)OCC2CCCN2)c1 (centres undefined)	-2.09
CO[C@H]1CN(C(=O)OC(C)(C)C)CC1NCc1cc[nH]c1 (some centres undefined)	-46.6
CCc1n[nH]c(C2CN(C(=O)c3cc4c(s3)CCC4)CCO2)n1 (centres undefined)	-4.98
CC(CCc1ccccc1)NC(=O)CNCCCN1CCOCC1 (centres undefined)	-11.1
Cc1cc(N(C)C)nc(C2CCCNC2)n1 (centres undefined)	-3.55
CCSCCn1c(=O)n(Cc2ccc(F)cc2)c2ncc(C(=O)O)cc21	-2.54
CC(NC(=O)CCCc1nc(C(C)(C)C)no1)c1nnc2n1CCC2 (centres undefined)	-0.527
CCc1nnc(Nc2cccc(C3CCN(S(=O)(=O)N(C)C)CC3)n2)s1	-16.2
O=C([C@H]1CCCO1)N1CC[C@@H](O)[C@@H]1Cc1ccccc1	1.41
COc1ccc(-c2nnsc2C(=O)N2CCC(C(N)=O)CC2)cc1	-1.7
Cc1ccc2nc(C3CCCN(Cc4ccccc4)C3)nc(O)c2c1 (centres undefined)	6.67
C/C=C(\C)CN1C[C@H](NC(=O)CCOC)[C@@H](c2ccc(C)o2)C1	7.06
Cc1ccc(C)c(-n2ncc(NC(=O)NC3(C)CCOC3)c2C)c1 (centres undefined)	-41.6
CC(Cn1ccnc1)NC(=O)N1CCN(Cc2ccncc2)CC1 (centres undefined)	-4.1
COCC(=O)N1CCC(c2cc3n(n2)[C@@H](C(F)(F)F)C[C@@H](C)N3)CC1	-26.5
COCCCNc1nc(CNC(C)=O)cc(-c2ccco2)n1	-5.52
CC(C(N)=O)N1CCc2onc(-c3cccc(F)c3)c2C1 (centres undefined)	3.38
